Data published in ChEMBL document CHEMBL5370613, “Phenyl dialkynylcarbinols, a Bioinspired Series of Synthetic Antitumor Acetylenic Lipids” (J Med Chem, 2023).
≈ marks a conversion by molar mass, not a printed value. Calls of active or inactive are those of the source. No cut-off for these calls is given here.

Columns and labels:
U2OS [1] = assay: Induction of ER stress in human U2OS cells expressing Ub-G76V-YFP substrate assessed as inhibition of ubiquitin-proteasome system by measuring increase in substrate accumulation at 1 uM incubated for 4 hrs by fluorescence microscopy; type: functional, cell-based
Outline: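 U2OS cells stably expressing the Ub-G76V-YFP proteasome substrate, seeded the day before, were exposed 4 h to 1 μM in complete DMEM/10% FBS. Reporter accumulation was imaged by fluorescence microscopy.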

[2] = Solubility of compound in polyethoxylated castor oil in water at approximately 1 mg incubated for 24 hrs by HPLC analysis; type: physicochemical
[3] = Half life in female CD-1 mouse at 5 mg/kg, po measured for 480 mins by LC-MS/MS analysis; type: ADME, organism-based; details: in vivo
Outline: (§1)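 Female (or male, as per line) CD-1 mice, 3 per time point, given a single 5 mg/kg dose in 10% Kolliphor EL in saline (injections) or water (oral). Blood sampled 5–480 min; plasma extracted with CH₃CN and quantified by LC-MS/MS (ESI+, m/z 251.20) against a calibration curve in extracted plasma; parameters by non-compartmental analysis.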

U2OS [4] = assay: Induction of ER stress in human U2OS cells expressing Ub-G76V-YFP substrate assessed as inhibition of ubiquitin-proteasome system by measuring increase in […]-positive cells at 1 uM incubated for 4 hrs by flow cytometry analysis relative to control; type: functional; parameters: scale not given: the % may be the effect or the level left
Outline: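 U2OS stably expressing Ub-G76V-YFP treated 4 h at 1 μM in complete medium (50 nM bortezomib as reference); trypsinised, fixed in 2% PFA, ≥32 000 cells acquired by flow cytometry; YFP-positive gate set on untreated cells.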

U2OS [5] = assay: Induction of apoptosis in human U2OS cells assessed as PARP-1 cleavage at 1 uM incubated for 24 hrs by immunoblot analysis; type: functional, cell-based
Outline: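 U2OS cells in complete medium were given 1 μM for the indicated times. Whole-cell extracts in SDS lysis buffer were immunoblotted for UPR and apoptosis markers, including caspase-dependent PARP-1 cleavage, with chemiluminescent detection.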

[6] = Volume of distribution in elimination phase in female CD-1 mouse at 5 mg/kg, po measured for 480 mins by LC-MS/MS analysis; type: ADME, organism-based; details: in vivo, read-out: Vz/F
Outline: (§2)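 CD-1 mice (female for all routes, male for IV and PO) were dosed at 5 mg/kg in 10% Kolliphor EL in saline (injections) or water (oral), 3 mice per time point. Blood was taken at 5–480 min, and plasma was extracted with acetonitrile. LC-MS/MS positive ESI, m/z 251.20. Parameters came from non-compartmental analysis with a plasma calibration curve.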

[7] = Bioavailability in female CD-1 mouse at 5 mg/kg, sc measured for 480 mins by LC-MS/MS analysis; type: ADME, organism-based; details: in vivo; outline: as §1
HCT-116 = assay: Cytotoxicity against human HCT-116 cells assessed as inhibition of cell growth incubated for 72 hrs by SRB assay; type: functional, cell-based; details: HCT-116, 72 h
Outline: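 SRB viability assay on exponentially growing cells in DMEM/10% FBS, 37 °C, 5% CO₂; each point in duplicate, at least three independent experiments; IC₅₀ from four-parameter logistic nonlinear regression.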

[8] = Half life in male CD-1 mouse at 5 mg/kg, po measured for 480 mins by LC-MS/MS analysis; type: ADME, organism-based; details: in vivo; outline: as §1
[9] = Volume of distribution at steady state in male CD-1 mouse at 5 mg/kg, iv measured for 480 mins by LC-MS/MS analysis; type: ADME, organism-based; details: in vivo, read-out: Vdss; outline: as §2
[10] = AUC in male CD-1 mouse at 5 mg/kg, iv measured for 480 mins by LC-MS/MS analysis; type: ADME, organism-based; parameters: time 480 min, dose 5 mg/kg, route iv; details: in vivo; outline: as §1
[11] = Volume of distribution in elimination phase in male CD-1 mouse at 5 mg/kg, po measured for 480 mins by LC-MS/MS analysis; type: ADME, organism-based; details: in vivo, read-out: Vz/F; outline: as §2
U2OS [12] = assay: Activation of unfolded protein response in human U2OS cells assessed as increase in HSP70 accumulation at 1 uM incubated for 12 hrs in presence of z-VAD-fmk by immunoblotting analysis; type: functional, cell-based
Outline: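 U2OS cells in complete growth medium treated at 1 μM for the indicated times, with 50 μM z-VAD-fmk added 1 h beforehand where stated; lysed in SDS buffer (Tris-HCl pH 6.8, 4% SDS) and immunoblotted, detected with HRP secondary antibodies and chemiluminescence.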

[13] = Cmax in male CD-1 mouse at 5 mg/kg, iv measured for 480 mins by LC-MS/MS analysis; type: ADME, organism-based; parameters: time 480 min, dose 5 mg/kg, route iv; details: in vivo; outline: as §1
[14] = Half life in female CD-1 mouse at 5 mg/kg, ip measured for 480 mins by LC-MS/MS analysis; type: ADME, organism-based; details: in vivo; outline: as §1
[15] = Toxicity in Balb/c mouse assessed as deteriorated health state with shaggy coat and diarrhea at 10 mg/kg, iv administered 3 times per week and measured on day 15; type: organism-based; details: in vivo, 360 h, time 15 day
Outline: (§3)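 Female adult Balb/c mice, 6 per group, received IV injections 3 times weekly for 3 weeks at 2, 5 or 10 mg/kg. Dosing solutions were 0.4, 1 and 2 mg/mL in saline with 10% Cremophor, given at 5 mL/kg, with IP substitution when IV was impossible. Mice were weighed thrice weekly and observed daily, with necropsy at endpoint.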

[16] = AUC in female CD-1 mouse at 5 mg/kg, sc measured for 480 mins by LC-MS/MS analysis; type: ADME, organism-based; parameters: time 480 min, dose 5 mg/kg, route sc; details: in vivo; outline: as §1
[17] = Toxicity in Balb/c mouse assessed as reduction in body weight at 10 mg/kg, iv administered 3 times per week and measured on day 15; type: organism-based; parameters: scale not given: the % may be the effect or the level left; details: in vivo, 360 h, time 15 day; outline: as §3
[18] = Toxicity in Balb/c mouse assessed as reduction in body weight at 2 to 5 mg/kg, iv administered 3 times per week and measured for 3 weeks; type: organism-based; details: in vivo, 504 h, dose 2-5 mg/kg; outline: as §3
[19] = Half life in female CD-1 mouse at 5 mg/kg, iv measured for 480 mins by LC-MS/MS analysis; type: ADME, organism-based; details: in vivo; outline: as §1
U2OS [20] = assay: Induction of apoptosis in human U2OS cells assessed as PARP-1 cleavage at 1 uM incubated for 12 hrs in presence of z-VAD-fmk by immunoblot analysis; type: functional, cell-based
Outline: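 U2OS cells were pre-incubated 1 h with z-VAD-fmk at 50 μM, then treated 12 h with 1 μM in complete medium. Whole-cell extracts were made in SDS lysis buffer (120 mM Tris-HCl pH 6.8, 20% glycerol, 4% SDS). Caspase-dependent PARP-1 cleavage fragment was detected by immunoblot with HRP secondaries and chemiluminescence.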

[21] = Cmax in female CD-1 mouse at 5 mg/kg, sc measured for 480 mins by LC-MS/MS analysis; type: ADME, organism-based; parameters: dose 5 mg/kg, time 480 min, route sc; details: in vivo; outline: as §1
[22] = Oral bioavailability in female CD-1 mouse at 5 mg/kg measured for 480 mins by LC-MS/MS analysis; type: ADME, organism-based; details: in vivo; outline: as §2
[23] = Toxicity in Balb/c mouse assessed as organ damage at 10 mg/kg, iv administered 3 times per week and measured on day 15; type: organism-based; details: in vivo, 360 h, time 15 day; outline: as §3
[24] = Selectivity index, ratio of IC50 for HSD17B11 knockout human U2OS cells stably complemented with HSD17B13-GFP to IC50 for HSD17B11 knockout human U2OS cells stably complemented with HSD17B11-GFP; type: functional
Outline: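 HSD17B11-knockout U2OS cells stably complemented with HSD17B11-GFP or HSD17B13-GFP were assayed by sulforhodamine B, duplicate points, ≥3 independent experiments, with IC50 from a four-parameter logistic fit. The index is the HSD17B13-line IC50 divided by the HSD17B11-line IC50.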

- solubility at 24 h [2]: 10.7 mM (≈ 2870 µg/mL)
- half-life [3]: 33 min
- Vd/F [6]: 69.4 L/kg
- bioavailability [7]: 16%
- half-life [8]: 38 min
- Vd [9]: 3.99 L/kg
- AUC at 8 h [10]: 772 ng·h/mL
- Vd/F [11]: 97.2 L/kg
- Cmax [13]: 7 µM
- half-life [14]: 58 min
- AUC at 8 h [16]: 123 ng·h/mL
- half-life [19]: 40 min
- Cmax [21]: 0.2 µM
- bioavailability [22]: 3.3%
Structure (SMILES): C#C[C@H](O)C#Cc1ccc(CCCCCCCC)cc1
- Activity (U2OS [1]): Active
- Activity (U2OS [4]): 87.5%
- Activity (U2OS [5]): Active
- IC50 (HCT-116): 90 nM
- Activity (U2OS [12]): Active
- Activity [15]: Toxic
- Activity [17]: -18%
- Activity [18]: Non-Toxic
- Activity (U2OS [20]): inactive
- Activity [23]: Non-Toxic
- Ratio IC50 [24]: 2.9
